SIAE inh = human SIAE inhibition, primary screen; 370,000 compounds, 0.69% hits; inhibition, % at 9.66 µM; SIAE FP-Rh probe binding, fluorescence polarization; Q9HAT2; AID 1053197;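 active = inhibition above a cutoff: mean of compounds within the control limits plus 3 SD of those, cut at about 17% in these data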
RBBP9 inh = human RBBP9 hydrolase inhibition. recombinant RBBP9, FP-Rh probe fluorescence polarization. inhibition, % at 7.94 µM. 220,000 compounds, 0.2% hits;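 active = inhibition above the campaign mean of all tested compounds plus 3 SD, cut at about 14% in these data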
Target sequence (O75884 whole entry, looked up): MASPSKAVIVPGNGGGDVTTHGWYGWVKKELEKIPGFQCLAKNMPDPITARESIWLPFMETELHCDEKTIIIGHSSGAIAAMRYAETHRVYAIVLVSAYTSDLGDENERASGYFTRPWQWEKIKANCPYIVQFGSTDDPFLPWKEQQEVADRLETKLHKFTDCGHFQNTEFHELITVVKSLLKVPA
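Test system: recombinant human RBBP9. Quantity: 2.5 µM RBBP9 dispensing solution, before mixing. Detection: FP readout at 525/598 nm. Reagent: Serine-hydrolase probe FP-Rh, 375 nM pre-mixing. Measure: % inhibition. Control set: DMSO-treated enzyme wells and wells lacking RBBP9. Buffer or medium: Tris-NaCl-Pluronic buffer, pH 8.0. Times: preincubation 30 min plus labeling 45 min at 25 °C.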
GSTO1 inh = blocks human GSTO1 in RBBP9 counter-screen; P78417; recombinant GSTO1, activity-based probe fluorescence polarization; inhibition, % at 5.96 µM; 300,000 compounds, 1.1% hits; AID 1974;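 active = inhibition above the campaign mean inhibition plus 3 SD, cut at about 35% in these data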
PRMT1 inh = PRMT1 (human) inhibition, primary screen. recombinant PRMT1, activity-based probe fluorescence polarization. 370,000 compounds, 1.3% hits. AID 652257. inhibition, % at 2.79 µM;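 active = inhibition above about 21% made by adding two undisclosed values, limit read from the data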
Target sequence (Q99873 whole entry, looked up): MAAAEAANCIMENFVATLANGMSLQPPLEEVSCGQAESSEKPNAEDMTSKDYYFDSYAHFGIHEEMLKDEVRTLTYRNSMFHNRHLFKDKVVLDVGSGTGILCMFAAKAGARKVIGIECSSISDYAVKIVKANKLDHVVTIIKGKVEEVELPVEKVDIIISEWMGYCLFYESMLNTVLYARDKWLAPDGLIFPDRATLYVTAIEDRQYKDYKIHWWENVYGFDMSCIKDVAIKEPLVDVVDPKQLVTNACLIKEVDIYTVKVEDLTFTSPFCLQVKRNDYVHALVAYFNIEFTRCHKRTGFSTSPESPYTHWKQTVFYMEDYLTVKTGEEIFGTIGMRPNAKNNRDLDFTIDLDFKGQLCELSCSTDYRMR
PAD4 FP inh = PAD4 (human) enzyme inhibition; Q9UM07; AID 485272; recombinant PAD4, RCA probe fluorescence polarization; 330,000 compounds, 0.41% hits; inhibition, % at 6.36 µM;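 active = percent inhibition above a cutoff equal to the mean of all tested compounds plus 3 SD, cut at about 15% in these data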
SIAE inh conf = confirmation of human SIAE inhibitors | shares compounds with SIAE inh | 2,300 compounds, 13% hits | inhibition, % at 9.66 µM | AID 1117263 | SIAE FP-Rh activity-based probe, fluorescence polarization;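 active = mean inhibition of the replicates above the hit cutoff set in the primary screen, cut at about 17% in these data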;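 note: inhibitors lower polarization as more probe stays unbound to SIAE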
Large screens that a line does not name were inactive (follow-up assays come after a bar, where shown). An excerpt weighted towards active compounds, which were near 2.7% of everything screened.

Cc1ccc(S(=O)(=O)Oc2ccc(C3C4=C(CCCC4=O)OC4=C3C(=O)CCC4)cc2)cc1	none
COc1cc(-c2nc(-c3ccccc3)c(-c3ccc(F)cc3)[nH]2)cc2c1OCO2	none
COc1cc(NC(=O)CSc2nc3ncnc(N)c3[nH]2)c(C(=O)O)cc1OC	SIAE inh 18 (no result: RBBP9 inh) | SIAE inh conf inactive
O=C1c2ccccc2C(Nc2ccc3c(c2)OCO3)N1Cc1ccc2c(c1)OCO2 (stereo not drawn)	none
CN(/N=C/c1ccc(O)cc1O)c1nc(-c2ccccc2)cc(-c2ccccc2)n1	SIAE inh 20 | SIAE inh conf inactive
COc1cc(/C=C/C(=O)c2ccc(NS(=O)(=O)c3ccc(C)cc3)cc2)cc(OC)c1O	SIAE inh 78 | SIAE inh conf inactive
COc1ccc(C2c3c4c(n(C)c3CCN2C)CCN(C)C4c2ccc(OC)cc2)cc1 (stereo not drawn)	none
Cc1ccc(N2C(=O)CC(Sc3nccc(C)n3)C2=O)cc1 (stereo not drawn)	none (no result: RBBP9 inh)
Clc1ccccc1N=Nc1ccccn1	SIAE inh 20.3, PRMT1 inh 62.7 (no result: RBBP9 inh, GSTO1 inh, PAD4 FP inh) | SIAE inh conf inactive
CN1CCN(C(CNS(=O)(=O)c2ccc([N+](=O)[O-])cc2)c2ccc(F)cc2)CC1 (stereo not drawn)	none (no result: RBBP9 inh)
CC(C)=CCc1cc(-c2oc3cc(O)cc(O)c3c(=O)c2O)ccc1O	SIAE inh 23 (no result: RBBP9 inh) | SIAE inh conf inactive
O=C(NC(=S)NNC(=O)c1ccccc1O)c1cccc([N+](=O)[O-])c1	SIAE inh 17 (no result: RBBP9 inh) | SIAE inh conf inactive
CC1=CC(C)(C)Nc2ccc(OC(=O)C(Cc3ccccc3)N3C(=O)c4ccccc4C3=O)cc21 (stereo not drawn)	none
CC(=O)Nc1ccc(C(=O)CN2C(=O)NC3(CCOc4ccccc43)C2=O)c(F)c1 (stereo not drawn)	SIAE inh 19 (no result: RBBP9 inh, GSTO1 inh) | SIAE inh conf inactive
CCCCC(=O)Nc1c2c(nn1-c1cccc(C)c1C)CS(=O)(=O)C2	none (no result: RBBP9 inh)
O=C(O)CCS(=O)(=O)c1cccc2cccnc12	none
CCOC(=O)/C(=N\Nc1ccc(Cl)cc1)c1csc(Nc2ccccc2)n1	SIAE inh 20 | SIAE inh conf inactive
COc1c(OC(C)=O)ccc(/C=C/c2ccc3cccc(OCc4ccccc4)c3n2)c1[N+](=O)[O-]	SIAE inh 28 | SIAE inh conf inactive
Nc1cccc2c(=O)c3ccccc3[nH]c12	SIAE inh 30 (no result: RBBP9 inh) | SIAE inh conf inactive
COc1ccccc1OCc1ccc(C(=O)N2CCOCC2)o1	SIAE inh 20 | SIAE inh conf inactive
CCOc1ccc(C(=O)N2CCC3(CC2)NCCc2[nH]cnc23)cc1OCC	none (no result: RBBP9 inh)
O=C1c2ccsc2SCCN1Cc1ccc(Cl)cc1Cl	none
CC(C)(C)c1ccccc1NC(=O)COC(=O)CN1C(=O)NC2(CCCC2)C1=O	SIAE inh 21 (no result: RBBP9 inh) | SIAE inh conf inactive
COc1ccc(OC)c(N/C(C)=C/C(=O)c2ccccc2)c1	none
O=C(Nc1ccccc1)c1cn2ccccc2n1	SIAE inh 18 | SIAE inh conf inactive
COc1ccc(-c2nc(NC(=O)c3[nH]c(C)c(C(C)=O)c3C)sc2C)cc1	SIAE inh 27 | SIAE inh conf inactive
COc1ccc(CCNC(=O)COC(=O)c2ccc(C)s2)cc1OC	none (no result: RBBP9 inh, GSTO1 inh)
COc1cc(OC)c(C2SCCCS2)cc1OC	SIAE inh 18.3 | SIAE inh conf inactive
O=C1Nc2cc(S(=O)(=O)N3CCCC3)ccc2N2CCCC12 (stereo not drawn)	none
C=CCn1cc(/C=N/Nc2nc3ccccc3[nH]2)c2ccccc21	SIAE inh 56 | SIAE inh conf 53
CC1=CC(C)(C)NC(=S)N1c1ccccc1C	none
O=C1COc2ccc(C(=O)NC3CC3)cc2N1	none
O=C(Nc1ccc(Nc2ccccc2)cc1)Nc1ccccc1Cl	SIAE inh 24 | SIAE inh conf inactive
COc1ccc(C(=O)O)nc1C	SIAE inh 21 | SIAE inh conf inactive
Cc1ccc2c(c1)c1c(n2C)C(C(N)=O)CCC1 (stereo not drawn)	none
CC(=O)NC12CC3CC(C1)CC(C(=O)N1CCN(S(=O)(=O)c4ccccc4C#N)CC1)(C3)C2	SIAE inh 27.8 (no result: RBBP9 inh, GSTO1 inh, PAD4 FP inh) | SIAE inh conf inactive
Cc1cc(Cl)ccc1NNC(=O)c1cccs1	none
CCCN(CCC)CC(O)Cn1cc(/C=C/C(=O)c2ccccc2)c2ccccc21 (stereo not drawn)	SIAE inh 18 (no result: GSTO1 inh, PAD4 FP inh) | SIAE inh conf inactive
CCC(C)NC(=O)CS(=O)Cc1nc(-c2cccc(C)c2)oc1C (stereo not drawn)	SIAE inh 25.3 | SIAE inh conf inactive
O=C1[C@H]2[C@@H](c3ccc(F)cc3)N3C(=O)N(c4ccccc4)C(=O)[C@@]3(Cc3ccccc3)[C@H]2C(=O)N1C1CCCCC1	none (no result: RBBP9 inh)
COc1ccc(C(=O)c2sc3nc(C)cc(-c4cccs4)c3c2N)cc1	none (no result: GSTO1 inh, PAD4 FP inh)
O=C(Nc1ccc(Br)cc1Cl)NC1CC1	none
CCOC(=O)C1(C)CCCN1C(=O)c1cc(F)ccc1C (stereo not drawn)	none (no result: RBBP9 inh, GSTO1 inh, PAD4 FP inh)
COC(=O)CCC(=O)OC1(C)C(=O)C2=CN(Cc3ccco3)C(c3ccc(OC)cc3)=CC2=C(Br)C1=O (stereo not drawn)	none (no result: SIAE inh, RBBP9 inh, PRMT1 inh)
COc1cc(CNc2cc(C)ccc2C)cc(OC)c1OC	SIAE inh 24 | SIAE inh conf inactive
C=CCn1c(O)c(C2=c3ccccc3=NC2=O)sc1=Nc1ccc(O)cc1	SIAE inh 21 (no result: RBBP9 inh) | SIAE inh conf inactive
COc1cc([N+](=O)[O-])cc(/C=N/NC(=O)c2ccc(NC(=O)c3ccc(C)cc3)cc2)c1O	SIAE inh 18 (no result: GSTO1 inh, PAD4 FP inh) | SIAE inh conf inactive
COc1ccc(OCCC(=O)Nc2ccc(S(N)(=O)=O)cc2)cc1	SIAE inh 18.4 (no result: RBBP9 inh) | SIAE inh conf inactive
C/C(=N\N=C1\NC(=O)CC(C(=O)O)S1)c1cccs1 (stereo not drawn)	none
COc1cccc2c1CCc1c-2nc2ccccc2c1C(=O)O	none (no result: RBBP9 inh)
FC(F)Oc1ccc(NC(=S)NNc2ccnc3cc(Cl)ccc23)cc1	SIAE inh 35.5 | SIAE inh conf inactive
Cc1c(C)n(CCc2ccccc2)c2ncnc(NCCCO)c12	SIAE inh 18 (no result: RBBP9 inh) | SIAE inh conf inactive
COCCNc1nc(NCc2ccc(NC(C)=O)cc2)c2sc(-c3ccccc3)cc2n1	SIAE inh 27 (no result: RBBP9 inh, GSTO1 inh, PAD4 FP inh) | SIAE inh conf 18
O=C(CN1CCN(c2ccccc2O)CC1)NC(c1ccccc1)c1ccccc1	SIAE inh 18 | SIAE inh conf inactive
COc1cc(CNCc2ccncc2)cc(Br)c1OCc1ccccc1F	none
C=CCOc1ccc(/C=N/NC(=O)c2cc3c(OC)cc(OC)cc3[nH]2)cc1	SIAE inh 27 (no result: RBBP9 inh) | SIAE inh conf inactive
CC1=C(C(=O)Nc2ccccc2F)C(c2cccs2)C2=C(CCCC2=O)N1 (stereo not drawn)	none
CCCCn1nnnc1SCC(=O)Nc1cccc(C)c1	none (no result: RBBP9 inh)
CN(C)c1ccc(C(=O)c2ccc(O)cc2O)cc1	none
COc1ccc(-n2nnc3c(=O)n(CC(=O)Nc4cc(C)on4)cnc32)cc1OC	SIAE inh 23.8 | SIAE inh conf inactive
